High-throughput results from PubChem BioAssay.
Most compounds without a hit are left out; they make up all but 7.2% or so of the library.
DAT uptake mod – human DAT dopamine uptake with cocaine, either direction; Q01959; LLC-PK1 hDAT cells, [14C]-dopamine uptake with cocaine IC80; actives deviate in either direction; B-score at 10 µM; 1.3% of 110,000 active; AID 449768;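 active = Z score or B-score, a plate-position-corrected score, falls beyond the plate's 99.7% confidence bounds, in either direction; inactive = both scores lie inside the 99.7% bounds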;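 also: scored against the spread of the other compound wells on the same plate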
HEK293 NFkB inh – inhibitors of the PMA/ionomycin-induced NF-kB reporter in HEK293 cells | HEK-293 NF-kB luciferase reporter, luminescence | inhibition, % at 3 µM | 0.21% of 62,000 active;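 active = inhibition above the mean of all tested compounds plus 3 SD, cut at about 40% in these data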;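 also: 0% = stimulated DMSO wells and 100% = 10 µM reference inhibitor 5653914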
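Signal: luciferase luminescence; Material: HEK-293 cells with stable firefly luciferase reporter driven by four HIV NF-kB elements; Probe or stimulus: PMA with ionomycin; Replication: tested once; Times: 1 h compound pretreatment, then 16 h stimulation at 37 °C, 5% CO2; Benchmarks: DMSO and 10 µM reference inhibitor; Evaluation: per-plate % inhibition versus controls.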
M1 agonist – agonists of M1 muscarinic receptor; CHO-M1 cells, Fluo-4 calcium fluorescence, agonist mode; hits give high values; B-score at 10 µM; 3% of 64,000 active; AID 626;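 active = fluorescence rise, raw or as B-score row- and column-corrected plate score, outside the 99.7% band of its plate's samples, either direction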
BAP1 block – blocks human BAP1 ubiquitin-AMC hydrolysis; recombinant BAP1, Ub-AMC hydrolysis fluorescence kinetic; hits give low values; calls only at 20 µM; 0.48% of 72,000 active; AID 436;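 active = activity remaining at or below 50% of control, provided the compound also passes the data quality filters; inactive = the rest, including low values that fail the filters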;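 also: 100% = DMSO wells rate and 0% = substrate alone blank rate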
M1 antag – antagonists of rat M1 muscarinic receptor; B-score at 10 µM; 3.4% of 64,000 active; AID 628; CHO-M1 cells, Fluo-4 calcium, ACh EC80 antagonist mode; hits give low values; P08482;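 active = calcium fluorescence response, raw or row-and-column corrected B-score, differing from the plate sample mean either way at a set confidence level, mostly lower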
Target sequence (P08482 whole entry, looked up): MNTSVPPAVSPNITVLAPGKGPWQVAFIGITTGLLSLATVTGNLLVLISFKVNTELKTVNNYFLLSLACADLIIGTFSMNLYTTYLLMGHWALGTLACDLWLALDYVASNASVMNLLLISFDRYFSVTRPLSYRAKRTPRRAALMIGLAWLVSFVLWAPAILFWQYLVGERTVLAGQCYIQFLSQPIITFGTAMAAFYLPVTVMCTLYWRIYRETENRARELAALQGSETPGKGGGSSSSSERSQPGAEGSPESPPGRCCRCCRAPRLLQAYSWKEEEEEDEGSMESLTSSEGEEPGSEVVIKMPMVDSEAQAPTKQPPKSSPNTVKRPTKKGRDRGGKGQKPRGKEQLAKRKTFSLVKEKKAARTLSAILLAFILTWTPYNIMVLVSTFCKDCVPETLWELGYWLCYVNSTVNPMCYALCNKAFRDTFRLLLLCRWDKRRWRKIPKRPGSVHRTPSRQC
D1 allo mod – allosteric modulators of human D1 dopamine receptor. HEK293 D1, CRE-luciferase, dopamine EC30 potentiation; actives deviate in either direction. B-score at 10 µM. 5.9% of 58,000 active;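 active = luminescence count or its row- and column-corrected plate score outside the 99.7% band of the plate's sample wells, on either side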
* = called active by the depositor; i = inactive; x = not tested or not shown.

SMILES | DAT uptake mod | HEK293 NFkB inh | M1 agonist | BAP1 block | M1 antag | D1 allo mod
Cc1oc2c(CN3CCCC3)c(O)ccc2c(=O)c1-c1ccccc1 | 0.0028 | 10 | 3.2* | x | -0.0037 | -0.93
Cc1ccc(S(=O)(=O)NNC(=O)C2Cc3c(ccc4ccccc34)O2)cc1 (stereo not given) | -8.5* | x | x | x | x | x
NC(=O)CSc1nnc(-c2cccs2)n1-c1ccccc1 | -0.0082 | x | x | x | x | x
C=CCc1c(C)c(C#N)c2nc3ccccc3n2c1N1CCN(C)CC1 | x | x | -0.042 | i | 1.1 | 16*
CCCc1ccc(C=Cc2ccccc2)nc1 | x | x | x | i | x | x
COc1ccc(-c2nc3c(c(=O)n(C)c(=O)n3C)n2CC2CC(c3ccccc3)=NO2)cc1OC (stereo not given) | 2.2 | -11 | 4.7* | i | -0.0017 | 1.4
Cc1ccc2nc(NCc3ccco3)c(C=NCc3ccco3)c(=O)n2c1 | -0.058 | 12 | 0.0045 | i | 0.07 | 0.097
COCCCNC(=O)c1ccccc1NS(C)(=O)=O | 0.17 | -1 | -0.54 | i | 0.21 | -0.61
Cc1nc(NC(=O)c2csc3ccccc23)sc1C | -0.078 | -61 | 0.044 | i | 0.25 | -3.4*
CCC(C)n1c(N)nc2c1c(=O)[nH]c(=O)n2C (stereo not given) | x | x | x | i | x | x
CCN(CC)C(=O)CSc1nc2c(sc(=S)n2Cc2ccco2)c(=O)n1-c1ccccc1 | 0.61 | x | x | x | x | x
Cc1nn(Cc2ccc(C(=O)N3c4ccc(F)cc4CCC3C)o2)c(C)c1Br (stereo not given) | 3.3* | 6 | -0.2 | i | -2.3 | 0.066
O=C(Nc1ccccc1)c1ccc(Br)o1 | 0.53 | x | x | x | x | x
O=C(/C=C/c1ccc(Cl)cc1)NCCN1CCOCC1 | -7.8* | x | x | x | x | x
COCCCNC(=O)c1cccs1 | 2.7* | x | x | x | x | x
C=CCn1c(N)nc2ccccc21 | -2.6* | -9 | -1.3 | i | -0.33 | -0.094
O=C(NCCc1ccccc1)c1nn2c(c1Cl)NC(c1cccs1)CC2C(F)(F)F (stereo not given) | x | x | x | i | x | x
Cc1ccccc1Cc1c(C)nc2c(C(=O)NCc3ccco3)cnn2c1C | 3* | 15 | 0.93 | i | -0.12 | 1.6
CC1CCc2c(sc3nc(SCC(=O)NCc4ccco4)nc(N)c23)C1 (stereo not given) | 0.28 | 12 | 0.26 | i | -0.062 | 1.1
CC(=O)Oc1ccccc1-c1nc(C)nc(N(C)C(C)=O)n1 | -2.8* | 10 | 2.4 | i | 0.042 | 0.0036
CCCCNC(=S)NNC(=O)c1cccnc1 | -8.2* | x | x | x | x | x
Cc1ccc(C(=O)Nc2cccc(-c3nc4ccccc4s3)c2)cc1 | x | x | x | i | x | x
CCCOc1ccc(N2C(=O)CC(NCCCN3CCC(C(N)=O)CC3)C2=O)cc1 (stereo not given) | x | 17 | 0.0045 | i | -0.11 | -0.46
COCCCNC(=O)CCCn1c(=O)c2ccccc2n(CC(=O)Nc2c(C)cc(C)cc2C)c1=O | x | 18 | -0.51 | i | -0.052 | -7*
O=C(c1ccccc1)c1cccc(NC(=O)c2ccc(Br)o2)c1 | -9.7* | x | x | x | x | x
SMILES | DAT uptake mod | HEK293 NFkB inh | M1 agonist | BAP1 block | M1 antag | D1 allo mod
COc1ccc(-n2nc3c(c2NC(=O)c2c(OC)cccc2OC)CSC3)cc1 | x | x | x | i | x | x
COc1ccccc1-n1c(=O)oc2ccc(Cl)cc2c1=O | -0.75 | -19 | -2.4 | i | -1.5 | -2.3*
CC(Nc1nc(N2CCN(S(C)(=O)=O)CC2)nc2ccccc12)c1ccccc1 (stereo not given) | 0.98 | 15 | -0.0026 | x | -0.15 | -3*
O=C(Nc1nc(-c2ccc(F)cc2)cs1)c1ccc(S(=O)(=O)N2CCc3ccccc32)cc1 | x | x | x | i | x | x
O=c1c(-c2cc3ccccc3o2)coc2cc(O)ccc12 | x | x | x | i | x | x
c1csc(-c2csc3ncnc(NCCCN4CCOCC4)c23)c1 | -0.24 | 19 | 2* | i | 0.011 | 0.16
COC(=O)c1oc2ccccc2c1NC(=O)CN1CCCC1 | -0.32 | 14 | -0.25 | i | 0.19 | 13*
CCCN1C(=O)c2cc(C(=O)NC3CCCCCC3)ccc2C1O (stereo not given) | 0.52 | x | -0.4 | x | 0.2 | -3.2*
O=[N+]([O-])c1ccc2oc(SCc3nc4ccccn4c3Br)nc2c1 | x | x | x | i | x | x
COCCN(CCOC)C(=O)c1sc2nc(-c3ccccc3)cn2c1C | 0.5 | 16 | 0.43 | i | -1 | 0.67
O=C(C(Sc1ccccc1)c1ccccc1)N1CCCCCC1 (stereo not given) | x | x | x | i | x | x
CCOC(=O)c1sc(=S)n(C)c1C | -0.17 | x | x | x | x | x
Cc1ccc(C(=O)O[C@H](C(=O)O)[C@H](OC(=O)c2ccc(C)cc2)C(=O)O)cc1 (tested in a mixture with another compound) | x | x | x | i | x | x
CCOC(=O)c1c(C)oc2c1c(C(c1cccnc1)N1CCN(C)CC1)c(O)c1ccccc12 (stereo not given) | x | 18 | 3.4* | i | -0.0027 | -0.73
Nc1nc(-c2nc3ccccc3[nH]2)cs1 | 0.45 | -27 | -0.23 | i | 0.24 | -2.8*
COC(=O)c1sc(-c2ccccc2)cc1NC(=O)c1ccc(S(=O)(=O)N2CC3(C)CC2CC(C)(C)C3)cc1 (stereo not given) | x | x | x | i | x | x
C=CCn1c(SCC(=O)NCC2CCCO2)nc2scc(-c3ccco3)c2c1=O (stereo not given) | 2.6* | 12 | -2 | i | -0.34 | 1.1
CC1=C(C(=O)OCC2CCCCC2)C(c2ccccc2OC(C)C)NC(=O)N1 (stereo not given) | x | x | x | i | x | x
Cc1ccc(CNn2cnnc2SCC(=O)NC(C)(C)C)cc1 | 2.2* | 14 | 0.43 | i | 1.2 | -0.021
CC1CC(=O)NN=C1c1ccc(NCCO)c([N+](=O)[O-])c1 (stereo not given) | -2.6* | x | x | x | x | x
O=C1c2ccccc2C(=O)N1c1ccc(Cl)c([N+](=O)[O-])c1 | x | x | x | i | x | x
COc1ccccc1NC(=O)c1c(NC(=O)c2ccccc2C)sc2c1CCCC2 | x | x | x | i | x | x
CCCn1c2ccc(Br)cc2c2nc3cc(OCC)c(OCC)cc3nc21 | x | x | x | i | x | x
CCCCOc1ccc(CNC(=O)NS(=O)(=O)c2ccc(OCC)cc2)cc1 | -9.1* | x | x | x | x | x
Cc1cc(C(=O)Nc2ccc3oc(-c4ccc(C(C)(C)C)cc4)nc3c2)ccc1[N+](=O)[O-] | x | x | x | i | x | x
CCCCCn1c(=NC(C)=O)c(C#N)cc2c(=O)n3cccc(C)c3nc21 | x | 14 | 5.3* | i | 0.039 | 0.81
COC(=O)c1ccccc1NC(=O)CSc1ccccc1 | -9* | -5 | x | i | x | 3.6
CCCCC(O)(C(NC=O)C(=O)OC)C(F)(F)F (stereo not given) | -8.6* | 24 | -0.45 | i | 0.013 | -0.017
